The nature of experiment [1]: Inhibition of AZT-MP production by cell free extracts of CEM cells. It is filed as functional, Homo sapiens, CCRF-CEM. The arrangement: unit not given here. The method in brief:
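CEM cells (1.5 × 10^8) sonicated in 1 mL 20 mM Tris-HCl, 500 mM NaCl, pH 7.5. Lysate incubated with phosphoramidate and carbamate, each added from 10 mM stock, for 45 min at 37 °C, then stopped with methanol. AZT-MP quantified by RP-HPLC-RIA against a no-carbamate control. Mean of two experiments.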

Experiment [2] is filed under the species Homo sapiens. Kind of experiment: Effective concentration of required to inhibit the replication of HIV-1 BY 50% in PMBCs from donor 2. In kind it is functional, organism-based.
The species entered for experiment [3] is Homo sapiens. Kind of experiment: Effective concentration required to inhibit the replication of HIV-1 with 2 hr pretreatment of activated PBMCs. It is filed as functional, organism-based. The method in brief: (§1)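 Uninfected PHA-stimulated PBMCs (2.5 × 10^5 cells/mL) given compound in ddH2O in triplicate for 2 h at 37 °C, then LAI/HIV-1 (5000 DPM/10^6 cells) added. In parallel cultures, cells were infected 3 h first and then treated. After 6 days at 37 °C, supernatant RT activity measured.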

The next experiment has as its system U1. Nature of the experiment: Antiviral activity was determined in chronically infected U1 cell line with HIV-1. It is filed as functional, cell-based. Conditions: Homo sapiens. The gist of the method:
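HIV-1 chronically infected U1 cells (1.5 × 10^5 cells/well) in RPMI 1640 with 10% FBS and 10 ng/mL TNF-α. Compound in ddH2O added to duplicate cultures. Incubated 48 h at 37 °C, 5% CO2. Supernatant p24gag measured by ELISA; XTT assay run on the remaining culture.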

Experiment [4] has as its system Human immunodeficiency virus 1. Kind of experiment: Concentration required to inhibit the production of proviral DNA in unactivated PBMCs.
The species entered for experiment [5] is Homo sapiens. Kind of experiment: Effective concentration required to inhibit the replication of HIV-1 by 50% in PMBCs in the absence of thymidine. It is filed as functional, organism-based.
The species entered for experiment [6] is Homo sapiens. Kind of experiment: Effective concentration required to inhibit the replication of HIV-1 with no pretreatment of activated PBMCs. In kind it is functional, organism-based. The gist of the method: as §1
The species entered for experiment [7] is Homo sapiens. Nature of the experiment: Concentration required to kill 50% of PBMCs. It is filed as functional, organism-based. The method in brief:
(§2)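 Uninfected PHA-stimulated PBMCs or CEM cells plated at 2.5 × 10^5 cells/well with diluted drug. Incubated 6 days at 37 °C, 10% CO2. XTT/PMS added and incubated 4 h at 37 °C. Absorbance read at 450 nm, 630 nm reference.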

The species entered for experiment [8] is Homo sapiens. Kind of experiment: Effective concentration required to inhibit the replication of HIV-1 in activated PBMCs. In kind it is functional, organism-based. The gist of the method:
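PBMCs held 2 days either resting (no PHA, no IL-2) or with 10 μg/mL PHA, then IL-2 10 U/mL. Nonadherent cells infected with LAI/HIV-1 (5000 DPM/10^6 cells) for 3 h and washed. Plated at 2.5 × 10^5 cells/mL, compounds added in triplicate, 6 days at 37 °C. Supernatant RT activity measured; proviral gag DNA by PCR normalised to IFN-β1.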

The subject of experiment [9] is CCRF-CEM. Kind of experiment: Concentration required to kill 50% of CEM cells. It is filed as functional, cell-based. To be noted: Homo sapiens. The gist of the method: as §2
The test system of experiment [10] is CCRF-CEM. Kind of experiment: Effective concentration of required to inhibit the replication of HIV-1 BY 50% in CEM cells. It is filed as functional, cell-based. To be noted: Homo sapiens. The gist of the method: (§3)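 PHA-stimulated CEM cells infected 3 h at 37 °C with LAI/HIV-1 (10 000 DPM RT activity/10^6 cells), then washed. Resuspended at 2.5 × 10^5 cells/mL in medium with 10 U/mL IL-2. Drugs in ddH2O added to duplicate or triplicate cultures. Held 6 days at 37 °C; supernatant p24 measured by ELISA.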

The species named for experiment [11] is Homo sapiens. Nature of the experiment: Effective concentration required to inhibit the replication of HIV-1 by 50% in PMBCs in the presence of thymidine. In kind it is functional, organism-based.
Experiment [12] is filed under the species Homo sapiens. Nature of the experiment: Effective concentration of required to inhibit the replication of HIV-1 BY 50% in PMBCs from donor 1. In kind it is functional, organism-based.
Experiment [13] is filed under the species Homo sapiens. Nature of the experiment: (§4) Intracellular of AZT-TP concentrations in LAI/HIV-1 infected PMBCs was determined at a conc of 10 uM). In kind it is functional, organism-based. The method in brief: (§5)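 PHA-stimulated, LAI/HIV-1-infected PBMCs (donor 2) at 10^6 cells/mL, triplicate, given 10 µM compound ± 50 µM thymidine for 18 h at 37 °C. Cells washed, extracted in 60% methanol overnight at −20 °C, dried and reconstituted. AZT-TP quantified by inhibition of recombinant HIV-1 RT (poly(rA)-oligo(dT), 3H-TTP, 2 h at 37 °C) relative to AZT-TP standards; pmol/10^6 cells.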

Experiment [14] deals with Human immunodeficiency virus 1. Nature of the experiment: Concentration required to inhibit HIV-1 replication by 50% in activated PBMCs.
The species named for experiment [15] is Homo sapiens. Described as §4. In kind it is functional, organism-based. The method in brief: as §5
This is another data set of the same source.

For experiment [16], the species on record is Homo sapiens. Nature of the experiment: Inhibition of Phosphoramidase activity with AZT L-amino acid carbamates. In kind it is functional. To be noted: concentration not given here. The method in brief: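 CEM cells (1.5 × 10^8) sonicated in 1 mL 20 mM Tris-HCl, 500 mM NaCl, pH 7.5. Whole lysate incubated 45 min at 37 °C with phosphoramidate (from 10 mM water stock) and carbamate (from 10 mM DMSO stock), then stopped with methanol. AZT-MP quantified by RP-HPLC-RIA against a no-carbamate control. Mean of two experiments.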

The species named for experiment [17] is Homo sapiens. Kind of experiment: Concentration required to kill 50% of PBMCs cells. To be noted: PBMC. It is filed as functional, cell-based. The gist of the method:
as §2

Experiment [18] relates to CCRF-CEM. Kind of experiment: Effective concentration to inhibit HIV-1 replication by 50% in CEM cells. It is filed as functional, cell-based. Conditions: Homo sapiens. The gist of the method: as §3
For experiment [19], the species on record is Homo sapiens. Kind of experiment: Effective concentration to inhibit HIV-1 replication by 50% in PMBCs cells from donor 2. It is filed as functional, cell-based. The method in brief: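 Ficoll-isolated human PBMCs, PHA-stimulated, grown in RPMI 1640 with 10% heat-inactivated FBS, penicillin/streptomycin and IL-2 (10 U/mL) at 37 °C. Cells were infected with LAI/HIV-1, and compounds in ddH2O were added to duplicate or triplicate cultures. After 6 days, supernatant viral RT activity was measured.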

Experiment [20] is filed under the species Homo sapiens. Nature of the experiment: Effective concentration to inhibit HIV-1 replication by 50% in PMBCs cells from donor 1. In kind it is functional, cell-based.

The structures appear in SMILES notation.

As for `COC(=O)[C@@H](Cc1c[nH]c2ccccc12)NP(=O)(O)OC[C@H]1O[C@@H](n2cc(C)c(=O)[nH]c2=O)C[C@@H]1N=[N+]=[N-].COC(=O)[C@H](Cc1c[nH]c2ccccc12)NC(=O)OC[C@H]1O[C@@H](n2cc(C)c(=O)[nH]c2=O)C[C@@H]1N=[N+]=[N-]` [listing 1 of 2 here], the Activity in [1] is 2.56.

Take `COC(=O)[C@H](Cc1ccccc1)NP(=O)(O)OC[C@H]1O[C@@H](n2cc(C)c(=O)[nH]c2=O)C[C@@H]1N=[N+]=[N-]`: the Activity in experiment [1] is reported as 6.3. Moreover, the EC50 in the experiment filed under Homo sapiens [2] was 15000 nM; in the experiment listed under Homo sapiens [3] it was 1000 nM; in the experiment on U1, 25000 nM; in the experiment filed under Homo sapiens [5], 15000 nM; in the experiment listed under Homo sapiens [6] it was 15000 nM; in the experiment filed under Homo sapiens [8], over 100000 nM. In addition, the EC50 with CCRF-CEM [10] was under 1 nM; in the experiment filed under Homo sapiens [11], over 100000 nM; in the experiment filed under Homo sapiens [12] it was 30000 nM. In [4], this molecule showed an IC100 of over 100 µM. Further, the IC50 in the experiment filed under Homo sapiens [7] and with CCRF-CEM [9] was over 100000 nM each time.

Take `COC(=O)[C@H](CC(C)C)NP(=O)(O)OC[C@H]1O[C@@H](n2cc(C)c(=O)[nH]c2=O)C[C@@H]1N=[N+]=[N-]`: the EC50 is 1000 nM in the experiment filed under Homo sapiens [2] and 1300 nM in the experiment filed under Homo sapiens [12]. In addition, the IC50 in the experiment listed under Homo sapiens [7] and with CCRF-CEM [9] was over 100000 nM throughout.

In the case of `Cc1cn([C@H]2C[C@H](N=[N+]=[N-])[C@@H](CO)O2)c(=O)[nH]c1=O` [ZIDOVUDINE], the EC50 in the experiment filed under Homo sapiens [2] was found to be 7 nM; in experiment [14], 10 nM; in the experiment filed under Homo sapiens [3], 15 nM; in the experiment with U1, 25000 nM; in the experiment filed under Homo sapiens [5], 7 nM; in the experiment filed under Homo sapiens [6], 10 nM. In addition, the EC50 in the experiment with CCRF-CEM [10] was under 1 nM; in the experiment listed under Homo sapiens [11] it was 300 nM; in the experiment listed under Homo sapiens [12], 6 nM. Further, the Concentration (pM (10e6*cells)-1) in the experiment listed under Homo sapiens [13] worked out at 0.69; in the experiment filed under Homo sapiens [15], 1.37. The molecule further came in with an IC100 in experiment [4] of 0.01 µM. Also, the IC50 in the experiment filed under Homo sapiens [7] is over 100000 nM.

As for `CNC(=O)[C@H](Cc1ccccc1)NP(=O)(O)OC[C@H]1O[C@@H](n2cc(C)c(=O)[nH]c2=O)C[C@@H]1N=[N+]=[N-]`, the EC50 is 250 nM in the experiment filed under Homo sapiens [2] and 180 nM in the experiment listed under Homo sapiens [12]. Besides, the IC50 in the experiment listed under Homo sapiens [7] and with CCRF-CEM [9] was over 100000 nM each time.

`COC(=O)[C@@H](Cc1c[nH]c2ccccc12)NP(=O)(O)OC[C@H]1O[C@@H](n2cc(C)c(=O)[nH]c2=O)C[C@@H]1N=[N+]=[N-].COC(=O)[C@H](Cc1c[nH]c2ccccc12)NC(=O)OC[C@H]1O[C@@H](n2cc(C)c(=O)[nH]c2=O)C[C@@H]1N=[N+]=[N-]` [listing 2 of 2 here] displayed an inhibition in the experiment listed under Homo sapiens [16] of 60%.

`COC(=O)[C@H](Cc1c[nH]c2ccccc12)NP(=O)(O)OC[C@H]1O[C@@H](n2cc(C)c(=O)[nH]c2=O)C[C@@H]1N=[N+]=[N-]` had an Activity in [1] of 6.39. The figures for the Concentration (pM (10e6*cells)-1) in the experiment listed under Homo sapiens [13] and in the experiment filed under Homo sapiens [15] were 0.01 and 0.22, respectively. In addition, the IC50 in the experiment listed under Homo sapiens [17] and in the experiment on CCRF-CEM [9] was over 100000 nM each time. The EC50 in [14] was 350 nM; in the experiment listed under Homo sapiens [3] it was under 10 nM; in the experiment with CCRF-CEM [18], 4 nM; in the experiment on U1 it was 40000 nM; in the experiment listed under Homo sapiens [5] it was 350 nM; in the experiment listed under Homo sapiens [6], 350 nM. Also, the 50% effective concentration (EC50) came out at 350 nM in the experiment filed under Homo sapiens [19], 2000 nM in the experiment listed under Homo sapiens [20] and 30000 nM in the experiment filed under Homo sapiens [11]. For the same molecule, the IC100 in experiment [4] turned out to be 0.1 µM.

As for `COC(=O)[C@@H](Cc1c[nH]c2ccccc12)NP(=O)(O)OC[C@H]1O[C@@H](n2cc(C)c(=O)[nH]c2=O)C[C@@H]1N=[N+]=[N-]`, the EC50 in the experiment filed under Homo sapiens [2] and in the experiment listed under Homo sapiens [12] was 1000 nM throughout. The IC50 in the experiment filed under Homo sapiens [7] and with CCRF-CEM [9] was over 100000 nM throughout.

Values taken from ChEMBL document CHEMBL1134778, “Amino acid phosphoramidate monoesters of 3'-azido-3'-deoxythymidine: relationship between antiviral potency and intracellular metabolism” (J Med Chem, 2001).
